Results on one molecule are retold here after ChEMBL document CHEMBL4325919, “3,5-Disubstituted-indole-7-carboxamides as IKKβ Inhibitors: Optimization of Oral Activity via the C3 Substituent” (ACS Med Chem Lett, 2018).

The structures appear in SMILES notation. pIC50: −log10 of the molar value. Values after ≈ are worked out from the molar mass of the structure shown.

In general, pIC50 refers to −log10 of the IC50, conventionally taken in molar units. Usually AUC stands for the area under the concentration-time curve, a measure of exposure. Usually half-life stands for how long it takes for the measured level to halve. As usually defined, the bioavailability is the share of a dose that reaches the circulation, judged against a reference dose that is usually intravenous. A high value points to good availability.

The target in series [1] is T1, Inhibitor of nuclear factor kappa-B kinase subunit beta (Homo sapiens, UniProt O14920).
T1 sequence (O14920 whole entry): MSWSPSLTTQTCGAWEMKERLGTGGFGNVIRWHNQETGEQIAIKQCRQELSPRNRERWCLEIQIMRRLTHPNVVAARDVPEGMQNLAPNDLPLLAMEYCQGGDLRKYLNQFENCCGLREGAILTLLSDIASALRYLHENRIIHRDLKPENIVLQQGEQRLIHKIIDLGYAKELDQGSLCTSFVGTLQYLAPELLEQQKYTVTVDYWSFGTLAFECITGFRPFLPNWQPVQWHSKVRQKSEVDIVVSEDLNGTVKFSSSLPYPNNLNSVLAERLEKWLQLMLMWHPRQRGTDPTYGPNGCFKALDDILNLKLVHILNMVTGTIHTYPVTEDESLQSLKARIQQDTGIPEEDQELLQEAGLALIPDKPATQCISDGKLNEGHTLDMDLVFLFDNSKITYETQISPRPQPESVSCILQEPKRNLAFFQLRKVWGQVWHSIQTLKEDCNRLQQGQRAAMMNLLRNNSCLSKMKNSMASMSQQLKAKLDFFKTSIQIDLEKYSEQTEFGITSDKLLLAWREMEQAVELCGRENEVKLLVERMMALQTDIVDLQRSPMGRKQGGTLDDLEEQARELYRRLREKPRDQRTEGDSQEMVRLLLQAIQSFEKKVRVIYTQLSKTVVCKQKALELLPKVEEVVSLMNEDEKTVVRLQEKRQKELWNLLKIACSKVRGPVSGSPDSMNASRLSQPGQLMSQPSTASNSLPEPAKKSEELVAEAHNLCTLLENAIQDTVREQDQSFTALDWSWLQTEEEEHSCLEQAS
In words: Inhibition of recombinant human C-terminal GST-tagged IKKbeta (1 to 737 residues) expressed in baculovirus expression system using GST-IkBalpha substrate measured after 30 mins by TR-FRET assay. In a few lines: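 IKK pIC50 values are the mean of more than 2 determinations unless noted otherwise. Compounds were tested as racemic mixtures.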
In general terms: TR-FRET usually uses a lanthanide donor and a delayed reading to cut background.

The nature of series [2]: Kinetic aqueous solubility of the compound by UV-HPLC analysis. In kind it is physicochemical. The following applies: buffer; read-out: Kinetic_solubility.
A short description of series [3]: Permeability of the compound by PAMPA. The format is ADME. To be noted: read-out: permeability. (The PAMPA barrier holds no transporters, so it reflects passive diffusion.)
Series [4] concerns the target T1, Inhibitor of nuclear factor kappa-B kinase subunit beta. In words: Inhibition of IKKbeta in human CD14-positive monocytes assessed as reduction in LPS-stimulated TNFalpha secretion preincubated for 30 mins followed by LPS stimulation and measured after 24 hrs by Alpha screen assay. In kind it is cell-based.
Series [5] can be described thus: AUC in Sprague-Dawley rat at 2.1 mg/kg, po. The following applies: in vivo. In kind it is ADME, organism-based. A digest of the protocol:
(§1)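 Male Sprague Dawley rats, n=2 (n=3 for one compound). The i.v. leg used 5% DMSO with 20% Cavitron and the oral leg 5% DMSO with 6% Cavitron. Oral doses were 2 mg/kg, or 2.1 mg/kg where stated. The i.v. dose was 1 mg/kg. Clearance is plasma clearance.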

The nature of series [6]: Plasma clearance in Sprague-Dawley rat at 2.1 mg/kg, po or 1 mg/kg, iv. The format is ADME, organism-based. In a few lines:
as §1

A short description of series [7]: Volume of distribution at steady state in Sprague-Dawley rat at 2.1 mg/kg, po or 1 mg/kg, iv. The format is ADME, organism-based. To be noted: in vivo, read-out: Vdss. A digest of the protocol: as §1
A short description of series [8]: Half life in Sprague-Dawley rat at 2.1 mg/kg, po or 1 mg/kg, iv. In kind it is ADME, organism-based. To be noted: in vivo. In a few lines:
as §1

The nature of series [9]: Oral bioavailability in Sprague-Dawley rat at 2.1 mg/kg. In kind it is ADME, organism-based. The following applies: in vivo. In a few lines:
as §1

On to `CN(C)CCS(=O)(=O)N1CCC(c2c[nH]c3c(C(N)=O)cc(-c4ccccc4)cc23)CC1`, for which the pIC50 in series [1] was 8.00; in series [4], 6.30. Moreover, the solubility kinetic in series [2] came to 8 µM (≈ 3.64 µg/mL). Further, the Papp in [3] stood at 27 ×10⁻⁶ cm/s. In series [5], this molecule gave an AUC of 2080 ng·h/mL. Besides, the clearance in series [6] amounted to 7.43 mL/min/kg. For the same molecule, in series [7], the Vd was 0.84 L/kg. The molecule also returned a half-life in series [8] of 1.75 h. The molecule further showed a bioavailability in series [9] of 46%.
